Data taken from ChEMBL document CHEMBL1128288, “7-Azetidinylquinolones as antibacterial agents. 3. Synthesis, properties and structure-activity relationships of the stereoisomers containing a 7-(3-amino-2-methyl-1-azetidinyl) moiety” (J Med Chem, 1995).
Values after ≈ are worked out from the molar mass of the structure shown.

Assays:
Escherichia coli [1] = experiment: In vitro antibacterial activity measured as minimum inhibitory concentration, was evaluated on Escherichia coli ATCC 23559(Ec).; format: functional; conditions: Escherichia coli, ATCC 23559; read-out: MIC
Outline: (§1)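 Serial 2-fold agar dilution in Mueller Hinton medium, run side by side with reference quinolones. Inoculum 10^5 cfu/mL; compound range 0.007–16 µg/mL.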

Escherichia coli [2] = experiment: In vivo efficacy as ED50 against Escherichia coli HM-42 by oral administration in mice.; format: functional; conditions: Escherichia coli, po; read-out: ED50
Outline: (§2)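 Mice, 4 groups of 10, infected intraperitoneally with slightly more than the LD100 of the organism. A single oral dose was given immediately after infection, with four doses (one per group) chosen from in vitro activity. Survival was scored after one week. ED50 (total dose, mg/kg, protecting 50%) was interpolated among group survival rates.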

Pseudomonas aeruginosa [3] = experiment: In vivo efficacy as ED50 against Pseudomonas aeruginosa HS-116 by oral administration in mice.; format: functional; conditions: Pseudomonas aeruginosa, po; read-out: ED50; outline: as §2
[4] = Solubility at pH 7.4 buffer.; format: physicochemical
Outline: (§3)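 Excess solid was shaken 24 h at 25 °C in water or in 0.05 M phosphate buffer pH 7.4, then filtered (0.22 µm) with the first portion discarded. The filtrate was diluted with 0.1 N HCl or NaOH and measured spectrophotometrically at the compound's absorbance maximum.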

Bacillus subtilis = experiment: In vitro antibacterial activity measured as minimum inhibitory concentration was evaluated on Bacillus subtilis ATCC 6633(Bs).; format: functional; conditions: Bacillus subtilis, ATCC 6633; read-out: MIC; outline: as §1
[5] = Solubility in water was determined at 25 degrees Centigrade; format: physicochemical; outline: as §3
Klebsiella pneumoniae = experiment: In vitro antibacterial activity measured as minimum inhibitory concentration was evaluated on klebsiella pneumoniae ATCC 10031 (Kp).; format: functional; conditions: Klebsiella pneumoniae, ATCC 10031; read-out: MIC
Outline: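 Serial 2-fold agar dilution in Mueller Hinton medium, run side by side with reference quinolones.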

[6] = mouse, in vivo, po, 50 mg/kg
Pseudomonas aeruginosa [7] = experiment: In vitro antibacterial activity measured as minimum inhibitory concentration was evaluated on Pseudomonas aeruginosa ATCC 10145 (Pa).; format: functional; conditions: Pseudomonas aeruginosa, ATCC 10145; read-out: MIC; outline: as §1
Staphylococcus aureus [8] = experiment: In vivo efficacy as ED50 against Staphylococcus aureus HS-93 by oral administration in mice.; format: functional; conditions: Staphylococcus aureus, po; read-out: ED50; outline: as §2
Staphylococcus aureus [9] = experiment: In vitro antibacterial activity measured as minimum inhibitory concentration was evaluated on Staphylococcus aureus ATCC 25178 (Sa).; format: functional; conditions: Staphylococcus aureus, ATCC 25178; read-out: MIC; outline: as §1
Proteus vulgaris = experiment: In vitro antibacterial activity measured as minimum inhibitory concentration was evaluated on proteus vulgaris ATCC 8427 (Pv).; format: functional; conditions: Proteus vulgaris, ATCC 8427; read-out: MIC; outline: as §1
Morganella morganii = experiment: In vitro antibacterial activity measured as minimum inhibitory concentration was evaluated on morganella morganii ATCC 8019 (Mm).; format: functional; conditions: Morganella morganii, ATCC 8019; read-out: MIC; outline: as §1
Enterococcus faecalis = experiment: In vitro antibacterial activity measured as minimum inhibitory concentration was evaluated on Streptococcus faecalis ATCC 10541 (Sf).; format: functional; conditions: Enterococcus faecalis, ATCC 10541; read-out: MIC; outline: as §1
[10] = system: Staphylococcus epidermidis; experiment: In vitro antibacterial activity measured as minimum inhibitory concentration was evaluated on Staphylococcus epidermidis ATCC 155-1 (Se).; format: functional; conditions: Staphylococcus epidermidis, ATCC 155-1; read-out: MIC; outline: as §1
Bacillus cereus = experiment: In vitro antibacterial activity measured as minimum inhibitory concentration was evaluated on Bacillus cereus ATCC 11778 (Bc).; format: functional; conditions: Bacillus cereus, ATCC 11778; read-out: MIC; outline: as §1
Enterobacter cloacae = experiment: In vitro antibacterial activity measured as minimum inhibitory concentration, was evaluated on Enterobacter cloacae ATCC 23355 (Ecl).; format: functional; conditions: Enterobacter cloacae, ATCC 23355; read-out: MIC

Compound	MIC (Escherichia coli [1]) [µg/mL]	ED50 (Escherichia coli [2]) [mg/kg]	ED50 (Pseudomonas aeruginosa [3]) [mg/kg]	solubility [4] [µg/mL]	MIC (Bacillus subtilis) [µg/mL]	solubility [5] [µg/mL]	MIC (Klebsiella pneumoniae) [µg/mL]	AUC [6] [µg·h/mL]	MIC (Pseudomonas aeruginosa [7]) [µg/mL]	ED50 (Staphylococcus aureus [8]) [mg/kg]	MIC (Staphylococcus aureus [9]) [µg/mL]	MIC (Proteus vulgaris) [µg/mL]	MIC (Morganella morganii) [µg/mL]	MIC (Enterococcus faecalis) [µg/mL]	MIC [10] [µg/mL]	MIC (Bacillus cereus) [µg/mL]	MIC (Enterobacter cloacae) [µg/mL]
C[C@H]1[C@H](N)CN1c1cc2c(cc1F)c(=O)c(C(=O)O)cn2-c1ccc(F)cc1F (single isomer, unassigned) [CETEFLOXACIN]	0.06 (≈ 0.149 µM)	4	64	5.9 (≈ 14.6 µM)	0.06 (≈ 0.149 µM)	8 (≈ 19.8 µM)	0.06 (≈ 0.149 µM)	28.4	1 (≈ 2.48 µM)	7	–	–	–	–	–	–	–
C[C@H](N)C(=O)N[C@@H](C)C(=O)N[C@@H]1CN(c2nc3c(cc2F)c(=O)c(C(=O)O)cn3C2CC2)[C@H]1C	2 (≈ 4.22 µM)	–	–	> 500	1 (≈ 2.11 µM)	> 500	8 (≈ 16.9 µM)	19.2	16 (≈ 33.7 µM)	–	4 (≈ 8.43 µM)	8 (≈ 16.9 µM)	4 (≈ 8.43 µM)	16 (≈ 33.7 µM)	8 (≈ 16.9 µM)	16 (≈ 33.7 µM)	2 (≈ 4.22 µM)
C[C@@H]1[C@@H](NC(=O)[C@@H](C)N)CN1c1nc2c(cc1F)c(=O)c(C(=O)O)cn2C1CC1	1 (≈ 2.48 µM)	–	–	> 500	0.5 (≈ 1.24 µM)	> 500	8 (≈ 19.8 µM)	0	16 (≈ 39.7 µM)	–	1 (≈ 2.48 µM)	8 (≈ 19.8 µM)	8 (≈ 19.8 µM)	1 (≈ 2.48 µM)	0.25 (≈ 0.62 µM)	1 (≈ 2.48 µM)	4 (≈ 9.92 µM)
CC(C)C[C@H](N)C(=O)N[C@@H]1CN(c2nc3c(cc2F)c(=O)c(C(=O)O)cn3C2CC2)[C@H]1C	0.06 (≈ 0.135 µM)	2	63	> 500	0.12 (≈ 0.269 µM)	> 500	0.06 (≈ 0.135 µM)	24.9	8 (≈ 18 µM)	9.4	0.25 (≈ 0.561 µM)	0.25 (≈ 0.561 µM)	0.25 (≈ 0.561 µM)	2 (≈ 4.49 µM)	0.25 (≈ 0.561 µM)	0.12 (≈ 0.269 µM)	0.12 (≈ 0.269 µM)
C[C@H](N)C(=O)N[C@@H]1CN(c2nc3c(cc2F)c(=O)c(C(=O)O)cn3C2CC2)[C@H]1C	0.12 (≈ 0.297 µM)	–	–	> 500	0.12 (≈ 0.297 µM)	> 500	0.06 (≈ 0.149 µM)	28.8	8 (≈ 19.8 µM)	–	0.5 (≈ 1.24 µM)	1 (≈ 2.48 µM)	0.5 (≈ 1.24 µM)	8 (≈ 19.8 µM)	0.5 (≈ 1.24 µM)	1 (≈ 2.48 µM)	0.12 (≈ 0.297 µM)
C[C@H](N)C(=O)N[C@@H]1CN(c2cc3c(cc2F)c(=O)c(C(=O)O)cn3-c2ccc(F)cc2F)[C@H]1C	1 (≈ 2.11 µM)	–	–	> 500	0.5 (≈ 1.05 µM)	> 500	2 (≈ 4.22 µM)	–	8 (≈ 16.9 µM)	–	1 (≈ 2.11 µM)	16 (≈ 33.7 µM)	4 (≈ 8.43 µM)	8 (≈ 16.9 µM)	16 (≈ 33.7 µM)	1 (≈ 2.11 µM)	2 (≈ 4.22 µM)
C[C@@H](N)C(=O)N[C@@H]1CN(c2nc3c(cc2F)c(=O)c(C(=O)O)cn3C2CC2)[C@H]1C	0.25 (≈ 0.62 µM)	–	–	386 (≈ 957 µM)	0.12 (≈ 0.297 µM)	495 (≈ 1230 µM)	0.5 (≈ 1.24 µM)	0.4	8 (≈ 19.8 µM)	–	0.25 (≈ 0.62 µM)	2 (≈ 4.96 µM)	2 (≈ 4.96 µM)	1 (≈ 2.48 µM)	1 (≈ 2.48 µM)	0.5 (≈ 1.24 µM)	0.25 (≈ 0.62 µM)
